# Results from ChEMBL document CHEMBL1145838, “Bioactive peptidic analogues and cyclostereoisomers of the minimal antinociceptive histogranin fragment-(7-10)” (J Med Chem, 2003).
# Square brackets hold non-standard residues; d marks the D form. Peptide text beside a SMILES is read from it. Phe(4-Cl) = N[C@@H](Cc1ccc(Cl)cc1)C(=O)O
# Tests used:
# Mus musculus [1] = assay: Lack of Motor Effect measured as the time taken by the mice to remain on the rotarod after 30 min interval of icv administration of compound; type: functional
# Outline: (§1)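 Male Swiss Webster mice pre-screened on a 2.5 cm rod at 8 rpm (two 1-min rounds; fallers excluded). Peptides (10 or 2.5 nmol) or water vehicle given icv, then mice placed on the rod for 2 min. Time on rod recorded as mean ± SE, groups of 10; Student's t-test.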
# Mus musculus [2] = assay: Lack of Motor Effect measured as the time taken by the mice to remain on the rotarod after 15 min interval of icv administration of compound; type: functional; outline: as §1
# Mus musculus [3] = assay: Lack of Motor Effect measured as the time taken by the mice to remain on the rotarod after 60 min interval of icv administration of compound; type: functional; outline: as §1
# Mus musculus [4] = species on record: Mus musculus; assay: Compound was tested for antinociceptive potency using mouse writhing pain assay; type: functional
# Outline: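 Male Swiss Webster mice, 20–25 g, given peptide icv (10 μL in sterile water) or i.v.; 5 min later 1.0% AcOH (10 mL/kg) i.p. Doses 0, 0.25–50 nmol. Writhes counted for 10 min; % analgesia relative to vehicle controls, 10 mice per dose. AD50 and potency ratio with 95% CL by Litchfield–Wilcoxon.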
# Rattus norvegicus = species on record: Rattus norvegicus; assay: Compound was tested for inhibition against [3H]raclopride to Rat brain membranes; type: functional, Membrane
# Outline: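 Rat brain membranes (male Wistar, 250–300 g; 0.8 mg protein) in 5 mM Tris-HCl pH 7.4, incubated with 2.5 nM [3H]raclopride for 60 min at 22 °C alongside 9–12 peptide concentrations (10⁻¹⁰–10⁻⁴ M). Nonspecific binding defined with 10 μM (+)butaclamol. IC50 by nonlinear least-squares fit; mean ± SE of ≥3 experiments run in duplicate.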
IC50 (Rattus norvegicus) [µM],Structure (SMILES),Time (Mus musculus [1]),Time (Mus musculus [2]),Time (Mus musculus [3]),AD50 (Mus musculus [4]) [nmol mouse-1]
2.33,C[C@@H]1NC(=O)CNC(=O)[C@@H](CCCN=C(N)N)NC(=O)[C@H](Cc2ccc(O)cc2)NC1=O [listing 1 of 2 here],–,–,–,–
6.75,NC(=O)CC[C@H]1NC(=O)CNC(=O)[C@@H](CCCN=C(N)N)NC(=O)[C@H](Cc2ccc(O)cc2)NC1=O,–,–,–,4.21
3.52,N=C(N)NCCC[C@H]1NC(=O)[C@H](Cc2ccc(O)cc2)NC(=O)[C@H](Cc2ccc(N)cc2)NC(=O)CNC1=O [listing 1 of 2 here],–,–,–,–
12.5,C[C@@H]1NC(=O)[C@@H](CCC(N)=O)NC(=O)CNC(=O)[C@H](CCCN=C(N)N)NC1=O,–,–,–,7.05
4.12,NC(=O)CC[C@H]1NC(=O)CNC(=O)[C@H](CCCN=C(N)N)NC(=O)[C@H](Cc2ccc(O)cc2)NC1=O,–,–,–,3.65
4.91,NC(=O)CC[C@@H]1NC(=O)CNC(=O)[C@H](CCCN=C(N)N)NC(=O)[C@H](Cc2ccc(O)cc2)NC1=O,–,–,–,2.26
0.89,N=C(N)NCCC[C@H]1NC(=O)[C@H](Cc2ccc(O)cc2)NC(=O)[C@H](Cc2ccc(Cl)cc2)NC(=O)CNC1=O (cyclo(G[Phe(4-Cl)]Y[dR])) [listing 2 of 2 here],–,–,–,–

# Second part, the compound before the results:
Structure (SMILES),IC50 (Rattus norvegicus) [µM],Time (Mus musculus [1]),Time (Mus musculus [2]),Time (Mus musculus [3]),AD50 (Mus musculus [4]) [nmol mouse-1]
N=C(N)NCCC[C@H]1NC(=O)[C@H](Cc2ccc(O)cc2)NC(=O)[C@H](Cc2ccc(Cl)cc2)NC(=O)CNC1=O (cyclo(G[Phe(4-Cl)]Y[dR])) [listing 1 of 2 here],–,115.8,104.1,110.2,0.17
C[C@@H]1NC(=O)[C@@H](CCC(N)=O)NC(=O)CNC(=O)[C@@H](CCCN=C(N)N)NC1=O,–,–,–,–,13.3
C[C@H](NC(=O)[C@H](CCC(N)=O)NC(=O)CN)C(=O)N[C@@H](CCCN=C(N)N)C(=O)O (H-GQAR-OH),–,–,–,–,3.42
N=C(N)NCCC[C@H]1NC(=O)[C@H](Cc2ccc(O)cc2)NC(=O)[C@H](Cc2ccc(N)cc2)NC(=O)CNC1=O [listing 2 of 2 here],–,–,–,–,2.52
NCC(=O)N[C@@H](CCC(N)=O)C(=O)NCC(=O)N[C@@H](CCCN=C(N)N)C(=O)O (H-GQGR-OH),–,–,–,–,25.9
C[C@@H]1NC(=O)CNC(=O)[C@@H](CCCN=C(N)N)NC(=O)[C@H](Cc2ccc(O)cc2)NC1=O [listing 2 of 2 here],–,120,107,120,1.35
